ChEMBL document CHEMBL1134751, “Design and synthesis of ether analogues as potent and selective M2 muscarinic receptor antagonists” (Bioorg Med Chem Lett, 2001)

What was measured:
[1] = biological target: Muscarinic acetylcholine receptors; M2 & M3 (Homo sapiens) (UniProt P20309+P08172); assay: Ratio of binding affinity against Muscarinic acetylcholine receptor M3 to that of Muscarinic acetylcholine receptor M2; type: protein assay
[2] = biological target: T1, Muscarinic acetylcholine receptor M2 (Homo sapiens, UniProt P08172); assay: Binding affinity towards Muscarinic acetylcholine receptor M2 stably expressed in CHO-K1 cells using [3H]-QNB as radioligand; type: cell-based
T1 sequence (P08172 whole entry): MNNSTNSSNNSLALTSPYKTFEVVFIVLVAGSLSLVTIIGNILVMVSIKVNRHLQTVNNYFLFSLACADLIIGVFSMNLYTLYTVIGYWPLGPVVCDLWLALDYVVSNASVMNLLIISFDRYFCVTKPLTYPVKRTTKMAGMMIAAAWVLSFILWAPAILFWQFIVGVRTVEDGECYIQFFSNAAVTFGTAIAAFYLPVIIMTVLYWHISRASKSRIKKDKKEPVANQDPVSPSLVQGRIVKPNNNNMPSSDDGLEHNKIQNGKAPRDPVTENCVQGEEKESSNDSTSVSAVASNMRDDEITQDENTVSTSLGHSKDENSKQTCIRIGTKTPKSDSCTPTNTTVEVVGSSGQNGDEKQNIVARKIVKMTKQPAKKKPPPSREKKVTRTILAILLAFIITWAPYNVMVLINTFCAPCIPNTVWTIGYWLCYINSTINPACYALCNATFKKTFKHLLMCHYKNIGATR
Procedure, shortened: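 Competition binding on membranes of clonal cells expressing receptor at 1–9 pmol/mg protein. Incubated with 180 pM [3H]QNB in 10 mM potassium phosphate pH 7.4 plus 1% DMSO and 0.4% methylcellulose for 120 min at rt to equilibrium. Non-specific binding defined with 0.5 mM atropine, protein set for 700–1500 cpm specific binding, then filtration separation. QNB Kd from saturation with 5–2500 pM [3H]QNB.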

[3] = biological target: T2, Muscarinic acetylcholine receptor M2 (Homo sapiens) (UniProt P08172); assay: Ratio of binding affinity against Muscarinic acetylcholine receptor M4 to that of Muscarinic acetylcholine receptor M2
T2 sequence (whole entry): T1 sequence (P08172 whole entry)

[4] = biological target: T2, Muscarinic acetylcholine receptor M2 (Homo sapiens); assay: Ratio of binding affinity against Muscarinic acetylcholine receptor M5 to that of Muscarinic acetylcholine receptor M2
[5] = biological target: Muscarinic acetylcholine receptors; M1 & M2 (Homo sapiens) (UniProt P11229+P08172); assay: Ratio of binding affinity against Muscarinic acetylcholine receptor M1 to that of Muscarinic acetylcholine receptor M2; type: protein assay
Sequence of Muscarinic acetylcholine receptors; M1 & M2 (Homo sapiens) (P11229 whole entry, looked up, one chain of several): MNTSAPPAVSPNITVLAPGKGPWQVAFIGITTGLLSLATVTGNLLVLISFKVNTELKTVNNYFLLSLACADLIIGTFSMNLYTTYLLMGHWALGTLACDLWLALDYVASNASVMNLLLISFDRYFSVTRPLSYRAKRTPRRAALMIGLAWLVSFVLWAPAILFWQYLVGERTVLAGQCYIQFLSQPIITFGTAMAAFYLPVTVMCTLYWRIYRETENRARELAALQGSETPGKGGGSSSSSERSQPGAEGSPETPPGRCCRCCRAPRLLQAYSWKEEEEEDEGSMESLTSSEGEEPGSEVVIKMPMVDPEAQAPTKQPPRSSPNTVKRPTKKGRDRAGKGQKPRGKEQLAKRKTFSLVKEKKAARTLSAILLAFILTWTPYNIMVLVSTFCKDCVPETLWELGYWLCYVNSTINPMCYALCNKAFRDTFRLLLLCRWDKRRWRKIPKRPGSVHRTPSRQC

O=C(c1cccc2ccccc12)N1CCC(N2CCC(Oc3ccc(S(=O)(=O)c4ccc5c(c4)OCO5)cc3)CC2)CC1
Ratio [1]: 216 | Ki [2]: 0.5 nM | Ratio [3]: 28 | Ratio [4]: 50 | Ratio [5]: 357

CC(C)OC(=O)N1CCC(N2CCC(Oc3ccc(S(=O)(=O)c4ccc5c(c4)OCO5)cc3)CC2)CC1
Ratio [1]: 19 | Ki [2]: 3.2 nM | Ratio [3]: 7 | Ratio [4]: 10 | Ratio [5]: 59

O=C(c1ccnc2ccccc12)N1CCC(N2CCC(Oc3ccc(S(=O)(=O)c4ccc5c(c4)OCO5)cc3)CC2)CC1
Ratio [1]: 117 | Ki [2]: 1 nM | Ratio [3]: 18 | Ratio [4]: 1480 | Ratio [5]: 140

CCCS(=O)(=O)N1CCC(N2CCC(Oc3ccc(S(=O)(=O)c4ccc5c(c4)OCO5)cc3)CC2)CC1
Ratio [1]: 46 | Ki [2]: 1.6 nM | Ratio [3]: 25 | Ratio [4]: 39 | Ratio [5]: 58

CC(C)S(=O)(=O)N1CCC(N2CCC(Oc3ccc(S(=O)(=O)c4ccc5c(c4)OCO5)cc3)CC2)CC1
Ratio [1]: 2 | Ki [2]: 14 nM | Ratio [3]: 2 | Ratio [4]: 16 | Ratio [5]: 10

O=C(Oc1ccccc1)N1CCC(N2CCC(Oc3ccc(S(=O)(=O)c4ccc5c(c4)OCO5)cc3)CC2)CC1
Ratio [1]: 61 | Ki [2]: 1.1 nM | Ratio [3]: 11 | Ratio [4]: 69 | Ratio [5]: 48

O=S(=O)(c1ccc(OC2CCN(C3CCN(S(=O)(=O)Cc4ccccc4)CC3)CC2)cc1)c1ccc2c(c1)OCO2
Ratio [1]: 12 | Ki [2]: 15 nM | Ratio [3]: 4 | Ratio [4]: 1 | Ratio [5]: 19

O=C(c1cccc2cccnc12)N1CCC(N2CCC(Oc3ccc(S(=O)(=O)c4ccc5c(c4)OCO5)cc3)CC2)CC1
Ratio [1]: 10 | Ki [2]: 12 nM | Ratio [3]: 2 | Ratio [4]: 4 | Ratio [5]: 9

Cc1cccc(C(=O)N2CCC(N3CCC(Oc4ccc(S(=O)(=O)c5ccc6c(c5)OCO6)cc4)CC3)CC2)c1C
Ratio [1]: 132 | Ki [2]: 0.4 nM | Ratio [3]: 31 | Ratio [4]: 56 | Ratio [5]: 155

CCS(=O)(=O)N1CCC(N2CCC(Oc3ccc(S(=O)(=O)c4ccc5c(c4)OCO5)cc3)CC2)CC1
Ratio [1]: 122 | Ki [2]: 2 nM | Ratio [3]: 12 | Ratio [4]: 46 | Ratio [5]: 49

O=C(c1ccccc1)N1CCC(N2CCC(Oc3ccc(S(=O)(=O)c4ccc5c(c4)OCO5)cc3)CC2)CC1
Ratio [1]: 6 | Ki [2]: 1.6 nM | Ratio [3]: 6 | Ratio [4]: 15 | Ratio [5]: 18

O=C(c1cccc2ncccc12)N1CCC(N2CCC(Oc3ccc(S(=O)(=O)c4ccc5c(c4)OCO5)cc3)CC2)CC1
Ratio [1]: 124 | Ki [2]: 0.5 nM | Ratio [3]: 21 | Ratio [4]: 64 | Ratio [5]: 233

O=S(=O)(c1ccc(OC2CCN(C3CCN(S(=O)(=O)c4cccc5ccccc45)CC3)CC2)cc1)c1ccc2c(c1)OCO2
Ratio [1]: 8 | Ki [2]: 34.7 nM | Ratio [3]: 1 | Ratio [4]: 4 | Ratio [5]: 2

CCCCS(=O)(=O)N1CCC(N2CCC(Oc3ccc(S(=O)(=O)c4ccc5c(c4)OCO5)cc3)CC2)CC1
Ratio [1]: 50 | Ki [2]: 6.9 nM | Ratio [3]: 4 | Ratio [4]: 35 | Ratio [5]: 35

Cc1ccsc1C(=O)N1CCC(N2CCC(Oc3ccc(S(=O)(=O)c4ccc5c(c4)OCO5)cc3)CC2)CC1
Ratio [1]: 109 | Ki [2]: 0.2 nM | Ratio [3]: 23 | Ratio [4]: 196 | Ratio [5]: 234

O=C(COc1ccccc1)N1CCC(N2CCC(Oc3ccc(S(=O)(=O)c4ccc5c(c4)OCO5)cc3)CC2)CC1
Ratio [1]: 5 | Ki [2]: 59.5 nM | Ratio [3]: 3 | Ratio [4]: 13 | Ratio [5]: 8

CCOC(=O)N1CCC(N2CCC(Oc3ccc(S(=O)(=O)c4ccc5c(c4)OCO5)cc3)CC2)CC1
Ki [2]: 6 nM | Ratio [5]: 4

CCOCC(=O)N1CCC(N2CCC(Oc3ccc(S(=O)(=O)c4ccc5c(c4)OCO5)cc3)CC2)CC1
Ratio [1]: 5 | Ki [2]: 17.9 nM | Ratio [3]: 2 | Ratio [4]: 13 | Ratio [5]: 6

CCCS(=O)(=O)N1CCC(N2CCC(Oc3ccc(S(=O)(=O)c4ccc(OC)cc4)cc3)CC2)CC1
Ki [2]: 139 nM
